Hits are enriched below; roughly 12% of the tested compounds scored in any of these assays.
Arbovirus inh: blocks arbovirus infection; 200,000 tested, 0.37% active; inhibition, % at 10 µM; arbovirus infection cell-based antiviral screen; in the data active = inhibition above about 30%
Wee1 stabilizer: human Wee1 degradation inhibition, primary screen; 220,000 tested, 1.2% active; reporter increase, % at 5 µM; HeLa Luc-Wee1K328M stability, luciferase luminescence; 100% = proteasome inhibitor MG132 effect; P30291;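 active = activation above the mean of all tested compounds plus 3 SD, set per screening run, cut at about 8.8% in these data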;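 also: cells exposed to compound for 20 h before luminescence read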
Rad51 HR inh: blocks human Rad51 in homologous recombination. Q06609. hRad51 DNA strand exchange, fluorescence dequenching. inhibition, % at 10 µM. 200,000 tested, 0.085% active. AID 1385;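 active = inhibition above 40% at the single screening dose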
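Material: hRad51 filaments on single-stranded DNA; Reagent: Donor/quencher-labelled 47-bp dsDNA substrate; Compound: 10 µM final, single point; Schedule: 37 °C 15-min filament assembly, 30-min compound preincubation, 15-min exchange; Technique: FRET fluorescence, excitation 485 nm, emission 520 nm; Benchmarks: control wells and blank wells on each plate.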
L major viab: inhibitors of Leishmania major promastigote growth. inhibition, % at 10 µM. 200,000 tested, 9% active. Leishmania major promastigotes, resazurin fluorescence viability;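 also: promastigotes grown with compound for 44 hours at 28 °C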
PKD1 inh: blocks activity of human protein kinase D1; Q15139; PKD1 kinase fluorescence polarization assay; inhibition, % (concentration not given with the values); 200,000 tested, 0.056% active; AID 797
Target sequence (Q15139 whole entry, looked up): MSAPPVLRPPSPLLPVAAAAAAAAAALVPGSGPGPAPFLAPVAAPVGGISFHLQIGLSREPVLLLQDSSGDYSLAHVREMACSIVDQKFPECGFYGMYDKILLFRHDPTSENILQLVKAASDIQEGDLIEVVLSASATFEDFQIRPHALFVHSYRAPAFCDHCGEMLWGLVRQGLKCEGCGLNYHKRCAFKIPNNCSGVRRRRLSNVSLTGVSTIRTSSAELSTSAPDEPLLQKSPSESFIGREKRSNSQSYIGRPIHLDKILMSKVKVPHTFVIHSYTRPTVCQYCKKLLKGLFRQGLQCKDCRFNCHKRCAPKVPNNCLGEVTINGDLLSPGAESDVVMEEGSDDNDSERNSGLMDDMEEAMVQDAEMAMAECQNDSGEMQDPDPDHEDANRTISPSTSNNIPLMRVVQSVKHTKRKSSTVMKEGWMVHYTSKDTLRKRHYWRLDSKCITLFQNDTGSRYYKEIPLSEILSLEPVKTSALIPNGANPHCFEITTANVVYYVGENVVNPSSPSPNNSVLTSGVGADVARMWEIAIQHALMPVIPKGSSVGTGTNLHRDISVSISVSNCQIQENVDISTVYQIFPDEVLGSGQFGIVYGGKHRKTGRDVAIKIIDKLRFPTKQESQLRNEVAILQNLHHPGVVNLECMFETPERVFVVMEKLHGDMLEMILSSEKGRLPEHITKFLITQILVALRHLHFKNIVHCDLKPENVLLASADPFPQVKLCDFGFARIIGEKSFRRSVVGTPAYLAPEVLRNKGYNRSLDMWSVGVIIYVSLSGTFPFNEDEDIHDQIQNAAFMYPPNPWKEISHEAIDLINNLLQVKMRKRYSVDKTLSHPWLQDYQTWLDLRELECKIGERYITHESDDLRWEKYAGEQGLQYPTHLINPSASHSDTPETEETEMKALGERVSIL
CHOP inhibitor: blocks CHOP induction under ER stress | CHO-K1 CHOP-promoter luciferase, tunicamycin-induced, 15-18 h | 220,000 tested, 3.8% active | inhibition, % at 10 µM;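 active = compounds that reduced the stress-induced luciferase reporter signal by more than about 70% of percent inhibition, limit read from the data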
Each line names hits and unclear results; the compound was inactive in the other large screens. Rule as the data show it, unless noted: active = inhibition above about 50%; inactive = the rest.

CCOC(=O)C1(CCOC)CCN(Cc2ccc3nonc3c2)CC1	none (no result: Arbovirus inh, L major viab, PKD1 inh)
O=C(c1ccc(F)cc1F)N1CCN(c2n[nH]c(=O)[nH]c2=O)CC1	none
CC1=C(C(=O)N2CCOCC2)C(c2c(F)cccc2F)NC(=O)N1 (stereo not drawn)	none
CCOC(=O)c1nnn(-c2nc(OC)nc(N3CCCCC3)n2)c1-c1ccccc1	none
O=C(COC(=O)c1ccccc1O)Nc1ccc(OC(F)F)cc1	CHOP inhibitor 72
COc1ccc(C(=O)OCC(=O)Nc2ccc(OC(F)F)cc2)c(OC)c1	none
COc1ccc(NC(=O)c2cc(S(=O)(=O)N(Cc3ccccc3)c3ccccc3)ccc2Cl)cn1	L major viab 94
CCCCNC(=S)NNc1c(Cl)cc(Cl)cc1Cl	CHOP inhibitor 82
COc1cccc(C2SCC(=O)N2c2ccc(Cl)cc2)c1OC (stereo not drawn)	L major viab 67
CCCOc1ccc(C(=O)C(c2ccccc2)N2CCOCC2)cc1 (stereo not drawn)	none
CC(=O)c1ccc(NC(=O)COC(=O)c2ccccc2Nc2ccccc2)cc1	none
O=C(c1ccc2c3c(cccc13)CC2)C1CCCN(Cc2cccnc2)C1 (stereo not drawn)	L major viab 96
CCOc1cc(CNCCc2ccc(S(N)(=O)=O)cc2)ccc1OCC(=O)NC(C)(C)C	none
COc1ccc2nc(NC(=O)CNS(=O)(=O)c3cccs3)sc2c1	L major viab 89
CC(C)C(c1nnnn1Cc1ccco1)N1CCN(c2cccc(Cl)c2)CC1 (stereo not drawn)	L major viab 84.9 (no result: Rad51 HR inh)
Cc1ncc([N+](=O)[O-])n1Cc1ccccc1	L major viab 73 (no result: Rad51 HR inh)
CCOC(=O)C1(CCOc2ccccc2)CCN(Cc2ccc(COC)o2)CC1	L major viab 66
CCCCCCC(=O)NNC(=O)CC(=O)Nc1ccccc1C(=O)O	none
Cc1cccc(Nc2nc(-c3ccccn3)cs2)n1	L major viab 100
COC(=O)c1ccc(C(C(=O)NC2CCCCC2)N(Cc2ccccc2)C(=O)Cc2cccs2)cc1 (stereo not drawn)	L major viab 99
COc1cc2nc(SCc3c(C)noc3C)n(CCC3=CCCCC3)c(=O)c2cc1OC	L major viab 62
COc1cc(CC2COC(c3ccc(O)c(OC)c3)C2COC(C)=O)ccc1O (stereo not drawn)	none (no result: Arbovirus inh, Wee1 stabilizer, L major viab, PKD1 inh)
CN1CCN(c2ccc(Cl)cc2NS(=O)(=O)c2ccccc2Cl)CC1	L major viab 100
CCC(=O)NC(c1ccc(OC)c(OC)c1)c1cc(Cl)c2cccnc2c1O (stereo not drawn)	L major viab 90
CC(CC(=O)O)Nc1ccccc1O (stereo not drawn)	none
Cc1ccc(CNC(=O)COc2ccccc2-c2ccccc2)cc1	L major viab 70
Cc1c(N(C)C)nc2ccccc2c1N	none
COCCCNc1oc(-c2cccs2)nc1S(=O)(=O)c1ccc(C)cc1	none
COc1ccccc1CC1S/C(=N/N=C/c2ccco2)NC1=O (stereo not drawn)	none
O=C(Nc1ccccc1)c1cc(S(=O)(=O)N2CCSCC2)ccc1Cl	L major viab 53
COc1ccc(CCNC(=O)CSc2nn(-c3ccccc3)c(=S)s2)cc1	none (no result: Arbovirus inh, L major viab, PKD1 inh)
CCOC(=O)c1cc(CC)sc1NC(=O)Cc1ccccc1	CHOP inhibitor 85
O=C(Nc1ccccc1)N1CCN(S(=O)(=O)c2ccccc2)CC1	none
CCCc1ccc(OC(=O)c2ccc(O)cc2Cl)cc1	CHOP inhibitor 87
CCCNC(=O)COC(=O)CCC(=O)c1cccs1	L major viab 57.4
O=C(COC(=O)c1cc[n+]([O-])cc1)Nc1ccc([N+](=O)[O-])cc1	none
O=C(Nc1cccc(C(F)(F)F)c1)N1CCC(c2nc(-c3ccc(F)cc3)no2)CC1	CHOP inhibitor 90.9
Cc1cccn2cc(-c3ccc(Cl)cc3)nc12	none (no result: Rad51 HR inh)
CN(C(=O)N1CCN(S(=O)(=O)c2ccccc2)CC1)c1ccccc1	none
Cc1cccc(N2C(=O)CC(N3CCN(c4ccccc4)CC3)C2=O)c1 (stereo not drawn)	none
C/C(CC(=O)Nc1cccc2c1CCCC2)=N\NC=O	none
COCCSc1ccccc1C(=O)N1CCCC(C)C1 (stereo not drawn)	none
CCOC(=O)c1sc(NC(=O)c2cccc(S(=O)(=O)N3CCc4ccccc43)c2)c(C#N)c1C	CHOP inhibitor 95 (no result: Arbovirus inh, L major viab, PKD1 inh)
COc1ccc(C2=NOC(C(=O)NCc3ccco3)C2)cc1 (stereo not drawn)	none
Nc1c(C(=O)c2ccccc2)sc(Nc2ccccc2)c1S(=O)(=O)c1ccccc1	L major viab 95
COc1ccc(S(=O)(=O)N2CCCCC2)cc1NC(=O)c1ccc2c(c1)OCO2	L major viab 78
Cc1ccc(NC(=O)COc2ccccc2CNC(C)(C)CC(C)(C)C)cc1	L major viab 100, CHOP inhibitor 74
Cc1ccc(O)c(C2=Nc3ccccc3N=C(c3ccc([N+](=O)[O-])cc3)C2)c1	none
COc1ccccc1C1C(C(=O)NCc2ccccc2)=C(C)Nc2ncnn21 (stereo not drawn)	none
O=C1CCCN1CCCNS(=O)(=O)c1ccc(F)cc1F	none (no result: Arbovirus inh, Rad51 HR inh, L major viab, PKD1 inh)
CC1=C(C(=O)Nc2ccccc2)C(c2cccc([N+](=O)[O-])c2)Nc2nc3ccccc3n21 (stereo not drawn)	L major viab 98
CCCCN1CNC(=S)N(c2ccc(C(=O)OCC)cc2)C1	none
Cc1cc(C(=O)NNC(=O)c2ccc(S(=O)(=O)N(C)C)cc2)c(C)o1	Wee1 stabilizer 9.5 (no result: Rad51 HR inh)
COc1cccc(C(=O)COc2ccccc2-c2ccccc2)c1	L major viab 53
COc1ccc(-c2cc3nc(C)n(N)c(=O)c3s2)cc1	CHOP inhibitor 102 (no result: Arbovirus inh, L major viab, PKD1 inh)
COc1ccccc1-c1c(C)oc2cc(OCC(=O)OCc3ccccc3)ccc2c1=O	L major viab 87
CCN(C(=O)COC(=O)CNC(=O)c1ccc(C)s1)c1ccccc1	none
CN(C)C(=O)c1ccc(-c2cc(C(F)(F)F)n(C)n2)s1	none (no result: Arbovirus inh, L major viab, PKD1 inh)
Cc1ccc(S(=O)(=O)N2CCCCC2)cc1NC(=O)C1CC(=O)N(Cc2ccccc2)C1 (stereo not drawn)	L major viab 53
COc1cc2nc(Cl)nc(N3CCN(C)CC3)c2cc1OC	none
CN1CCN(C(=O)/C(=C/c2ccccc2)c2ccccc2)CC1	none
O=C(Nc1cc(C(F)(F)F)ccc1N1CCOCC1)c1n[nH]c(=O)c2ccccc12	CHOP inhibitor 78
Oc1cc(Cc2ccccc2)cnc1CN1CCCCC1	none
O=C(c1ccc(Cl)cc1[N+](=O)[O-])N(Cc1ccccc1)Cc1ccccc1	CHOP inhibitor 73
CC1=[N+](C)c2c(ccc3cccnc23)C1(C)C	L major viab 98, CHOP inhibitor 75
CCC1Oc2ccc(C)cc2N(CC(=O)NCc2cccs2)C1=O (stereo not drawn)	none
